According to the RNAGym collection of RNA variant scans (doi:10.1101/gad.245936.114):
Variants at the floor of the assay were thinned out.

B1: tRNA (parent)
chain: CUCUCGGUAGCCAAGUUGGUUUAAGGCGCAAGACUUUAAUUUAUCACUACGAAAUCUUGAGAUCGGGCGUUCGACUCGCCCCCGGGAGAUUUUUUCCUCGAGCAA

Variants of: B1
Test: nonsense suppression (GFP-seq) (ratio to wild type); higher = more function; SUP4oc tRNA, yeast GFP reporter sort-seq
Method in brief: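 To measure nonsense suppression, tRNA variants from a library carrying ~3% random mutations were integrated into the yeast genome alongside RFP and a GFP ochre reporter under galactose control. Growth took place in raffinose/galactose medium supplemented with 80 mg/L adenine, followed by sorting into GFP/RFP bins and Illumina sequencing of each bin (phred ≥30). For each variant with ≥100 reads and ≥30 cells, the bin median GFP/RFP values were weighted by its estimated cell share per bin and referenced to the unmutated parent tRNA.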

Variant | nonsense suppression
U4G U17C | 0.45
C5G G10C U57C | ≤ 0.026
U4G U8A | ≤ 0.026
C5G A24U U57C G66U | ≤ 0.026
G6A G28C | 0.0666
G6C C77G | ≤ 0.026
U4C A13G | 0.774
U4C A13C | 1.05
U4C A13U | 1.12
C5A A9C A24G G85A | ≤ 0.026
C5G U16A U22C U57C C72U A87C | ≤ 0.026
U4G C56U | 0.0355
U4A A9U | 0.2
C5A U76C G86C | ≤ 0.026
G6A G25C A33G | ≤ 0.026
G6A G10A G19C A54U G73C G88U | ≤ 0.026
U4C U63C G67A | ≤ 0.026
C5A A14G | ≤ 0.026
G6A G78A | 0.037
G6A C79U G88C | ≤ 0.026
C5G C12A G59U | ≤ 0.026
U4C U22C G86A | 1.16
U4G U22A | 0.216
U4G U22G | 0.492

Variant | nonsense suppression
C5U U8C G65A | ≤ 0.026
G6A A24G C27A C29G | ≤ 0.026
C5U A23G | 0.0405
U4G A54U | 0.469
U4C U8A | 0.0441
G6A A62U | ≤ 0.026
C5U U20C | ≤ 0.026
U4A G85A | 0.0324
C5A A24C | 0.0269
U4G G6A | 0.0297
C5A U63A G66C | ≤ 0.026
U4C G26U C34G U35A C82A | ≤ 0.026
U4C C34A | 0.0274
U4C C34G | 0.0649
C5A G7U U17C | ≤ 0.026
U4G U71A | 0.0967
U4A A13C C83U G84C | ≤ 0.026
U4A U76A | 0.0437
G6C U16A C56G U57C U58C U71C | ≤ 0.026
U4A A54U | 0.191
C5A G19U U55G A60U | ≤ 0.026
C5U U76A C79A | ≤ 0.026
U4G A31U | 0.0387
U4G A31G | 0.0398

Variant | nonsense suppression
U4G A74G | 0.0287
U4G G66A | 0.0774
U4G U16C | 0.882
C5A A31C | ≤ 0.026
U4A A60U | 0.52
C5U C11A U21G A87U | ≤ 0.026
U4A U63A | 0.155
U4G A60C G85A | ≤ 0.026
U4G C75U | 1.1
U4G A87C | 0.0794
U4C U17C | 1.04
U4C A9U | 1.07
U4C A9C | 1.02
U4C A9G | 0.391
U4C U8G G65A | ≤ 0.026
C5G G25C G69C | ≤ 0.026
G6A U8G | ≤ 0.026
C5U C12G A13G C29A | ≤ 0.026
U4C A14G G61A U71A | ≤ 0.026
C5A A60C | 0.0331
C5A A60G | 0.0265
C5U G26C G65C U76A | ≤ 0.026
C5A G19C A62G | ≤ 0.026
U4A G61U | 0.194

Variant | nonsense suppression
U4A A9G G73U C77G G86U | ≤ 0.026
U4C U35C G69C | ≤ 0.026
U4C A13G C29U | 0.221
C5A A24U G66A | ≤ 0.026
C5G A60C C64A | ≤ 0.026
C5G U76G | ≤ 0.026
U4G G59A | 0.0506
U4G C5G U17C U63C A74U | ≤ 0.026
U4G A60U | 1.12
U4C A54C | 1.01
C5G G7U C11G | ≤ 0.026
C5U U55G C68A A74U | ≤ 0.026
U4C U35G G61A G78A C83A G86C | ≤ 0.026
U4A C11U C34U | ≤ 0.026
U4C U22A G86A | 0.552
G6C A14G A60C G65U C79G G86C | ≤ 0.026
U4C A9G A13G U76C | 0.202
U4C A31G G65A | ≤ 0.026
C5U A13G A14C | ≤ 0.026
U4G U63A | 0.199
C5U C11U G66A | ≤ 0.026
U4A A31U | 0.0312
U4A U20C A31U U71G C80A | ≤ 0.026
U4A A14G | 0.0942

Variant | nonsense suppression
U4A A14U | 0.0276
U4C G7U U8C G69C | ≤ 0.026
U4A C11A A14U | ≤ 0.026
U4C A31U | 1.04
U4G A13U | 0.191
U4C G61U C79G A89G | ≤ 0.026
C3U U63A | 0.12
U4A G19A A31U A62G | ≤ 0.026
U4G U57G | 0.0369
U4C A31U U57G G88U | ≤ 0.026
C5A G78A | 0.0335
C5A G78U | 0.0303
C5A G78C | ≤ 0.026
C5U A87G | 0.0561
U4C C27U G61A | 0.205
U4C U21C G67A | 0.0868
C5G C12G U16C G32A | ≤ 0.026
C5G C34U A74U C77A | ≤ 0.026
U4G C72G | 0.0909
U4G C81U | 0.161
U4G A9C | 0.0511
C5G G66U U71C | ≤ 0.026
C5U G10A A13G G73A C75A G86C | ≤ 0.026
U4C C27U | 0.792

Variant | nonsense suppression
U4G G73U | 0.0898
U4G G73C | 0.0291
U4G U20G U22A | 0.21
C5A G59C | ≤ 0.026
G6A C29G A62C C75G | ≤ 0.026
C5A G61C | 0.0329
U4G A89U | 0.0348
C5U | 0.096
U4C U16C A31U | 0.97
C5U G6A C11A G25A | ≤ 0.026
U4C A87C | 0.197
U4C A87G | 1.1
U4G U57G A60U | ≤ 0.026
C5U G28C | 0.0292
U4C U57A | 0.609
U4C U57G | 0.0337
U4A C5A | 0.0374
U4C A62U | 0.272
C5G A87U | ≤ 0.026
U4G C77A | 0.0479
U4G C77U | 0.0723
C5A U8C G15C A60C | ≤ 0.026
C5U C29U C34U A87C | ≤ 0.026
U4C A13C A24U | 0.488

Variant | nonsense suppression
C5U G7U G25A | ≤ 0.026
C5G G25A A89G | ≤ 0.026
U4G A24C | 0.134
U4A C77U | 0.0506
U4C A13G C83U | 0.334
C5U C75A | 0.209
C5U C75U | 0.0347
U4G G32A A33G | ≤ 0.026
U4C G7U | 0.202
C5A A14U A33C U55C | ≤ 0.026
U4G G78U | 0.0997
C5U G69A | ≤ 0.026
C5U G84A | 1.15
U4C A30U | 0.0792
C5U A14G U55G | ≤ 0.026
U4G G61A C75A | 0.558
U4C A23U A54G G59U G67C | ≤ 0.026
U4A U17A | 0.174
C5G U20G C75G G88U | ≤ 0.026
U4A A13U | 0.18
U4A A13C | 0.294
U4C C29A | 1.11
U4C C29U | 1.03
